Data set [1] relates to Human alphaherpesvirus 2. In words: Antiviral activity against Human herpesvirus 2 strain G infected human HEL cells assessed as reduction of virus-induced cytopathic effect after 3 days by colorimetric formazan-based MTS assay. Format: functional, organism-based. Conditions: Human alphaherpesvirus 2, strain G, 72 h. The procedure, abridged:
(§1)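 Confluent cell monolayers were infected with 100 CCID50 of virus, and serial dilutions of compound were added at the time of infection.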
(In general: Protection from cytopathic effect is a common read-out in antiviral testing.)

Data set [2] can be described thus: Cytotoxicity against Homo sapiens (human) HEL cells assessed as change in cellular morphology. The class given is cell-based.
Data set [3] has as its system Vesicular stomatitis virus. In words: Antiviral activity against Vesicular stomatitis virus infected human HEL cells assessed as reduction of virus-induced cytopathic effect after 3 days by colorimetric formazan-based MTS assay. Format: functional, organism-based. Conditions: 72 h. The procedure, abridged:
as §1

Data set [4] concerns Vaccinia virus. As to the kind of experiment: Antiviral activity against Vaccinia virus infected human HEL cells assessed as reduction of virus-induced cytopathic effect after 3 days by colorimetric formazan-based MTS assay. Format: functional, organism-based. Conditions: Orthopoxvirus vaccinia, 72 h. The procedure, abridged:
as §1

In data set [5] the test system is Human alphaherpesvirus 1. As to the kind of experiment: Antiviral activity against acyclovir-resistant thymidine kinase negative Human herpesvirus 1 strain KOS infected human HEL cells assessed as reduction of virus-induced cytopathic effect after 3 days by colorimetric formazan-based MTS assay. The settings on record: Human alphaherpesvirus 1, KOS, 72 h. Format: functional, organism-based. The essentials: as §1

The subject of data set [6] is MDCK. In words: (§2) Cytotoxicity against MDCK cells assessed as change in cellular morphology. The class given is cell-based, Canis lupus familiaris. The settings on record: dog, mdck. The procedure, abridged:
(§3)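 Uninfected cells were exposed to compound in parallel with the antiviral cultures. The read-out is the minimum cytotoxic concentration that causes a microscopically detectable alteration of normal cell morphology.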

A short description of data set [7]: as §2. Format: cell-based, Canis lupus familiaris. Conditions: dog, MDCK cells. The procedure, abridged: as §3
In data set [8] the test system is Influenza B virus. As to the kind of experiment: Antiviral activity against Influenza B virus infected in MDCK cells assessed as reduction of virus-induced cytopathic effect after 3 days by colorimetric formazan-based MTS assay. The class given is functional, organism-based. Conditions: 72 h. The procedure, abridged:
as §1

The subject of data set [9] is Influenza A virus. As to the kind of experiment: Antiviral activity against Unidentified Influenza A virus (H1N1) infected MDCK cells assessed as reduction of virus-induced cytopathic effect after 3 days by colorimetric formazan-based MTS assay. Format: functional, organism-based. The settings on record: 72 h. The procedure, abridged:
as §1

In data set [10] the test system is Influenza A virus H3N2. In words: Antiviral activity against Influenza A virus H3N2 infected MDCK cells assessed as reduction of virus-induced cytopathic effect after 3 days by colorimetric formazan-based MTS assay. The class given is functional, organism-based. Conditions: 72 h. The procedure, abridged:
as §1

The test system of data set [11] is Candida albicans. As to the kind of experiment: Antifungal activity against Candida albicans assessed as growth inhibition at 50 ug/ml by cup-plate method (reference value: 8 to 10 mm). Conditions: read-out: DIZ. Format: functional.
Data set [12] concerns Aspergillus niger. As to the kind of experiment: Antifungal activity against Aspergillus niger assessed as growth inhibition at 50 ug/ml by cup-plate method (reference value: 8 to 10 mm). The class given is functional. The settings on record: read-out: DIZ.
Data set [13] relates to Proteus vulgaris. As to the kind of experiment: Antibacterial activity against Proteus vulgaris assessed as growth inhibition at 50 ug/ml by cup-plate method (reference value: 8 to 10 mm). Format: functional. Conditions: read-out: DIZ.
Data set [14] relates to Bacillus subtilis. As to the kind of experiment: Antibacterial activity against Bacillus subtilis assessed as growth inhibition at 50 ug/ml by cup-plate method (reference value: 8 to 10 mm). Format: functional. Conditions: read-out: DIZ.
Data set [15] deals with Escherichia coli. As to the kind of experiment: Antibacterial activity against Escherichia coli assessed as growth inhibition at 50 ug/ml by cup-plate method (reference value: 8 to 10 mm). The class given is functional. Conditions: read-out: DIZ.
Data set [16] deals with Salmonella typhi. In words: Antibacterial activity against Salmonella enterica subsp. enterica serovar Typhi assessed as growth inhibition at 50 ug/ml by cup-plate method (reference value: 8 to 10 mm). The class given is functional. Conditions: read-out: DIZ.
The test system of data set [17] is Klebsiella pneumoniae. In words: Antibacterial activity against Klebsiella pneumoniae assessed as growth inhibition at 50 ug/ml by cup-plate method (reference value: 8 to 10 mm). Format: functional. Conditions: read-out: DIZ.
In data set [18] the test system is Staphylococcus aureus. In words: Antibacterial activity against Staphylococcus aureus assessed as growth inhibition at 50 ug/ml by cup-plate method (reference value: 8 to 10 mm). The class given is functional. The settings on record: read-out: DIZ.
For data set [19], the system named is Vesicular stomatitis virus. In words: Antiviral activity against Vesicular stomatitis virus infected human HeLa cells assessed as reduction of virus-induced cytopathic effect after 3 days by colorimetric formazan-based MTS assay. Conditions: 72 h. Format: functional, organism-based. The procedure, abridged: as §1
A short description of data set [20]: Cytotoxicity against Homo sapiens (human) HeLa cells assessed as change in cellular morphology. Format: cell-based. Conditions: HeLa cells. The essentials:
as §3

Data set [21] has as its system Human respirovirus 3. In words: Antiviral activity against Human parainfluenza virus 3 infected African green monkey Vero cells assessed as reduction of virus-induced cytopathic effect after 3 days by colorimetric formazan-based MTS assay. The class given is functional, organism-based. Conditions: Human respirovirus 3, Vero, 72 h. The procedure, abridged:
(§4)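 Cells grown to confluency in 96-well plates ([…], Vero for lines 9–10) were infected with 100 CCID50 of virus, and serial compound dilutions were added at infection. Plates were incubated at 37 °C for 3 days, until complete CPE appeared in untreated virus controls.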

The subject of data set [22] is Coxsackievirus B4. In words: Antiviral activity against Human coxsackievirus B4 infected human HeLa cells assessed as reduction of virus-induced cytopathic effect after 3 days by colorimetric formazan-based MTS assay. The class given is functional, organism-based. The settings on record: Enterovirus B, 72 h. The essentials:
as §1

Data set [23] deals with Mammalian orthoreovirus 1. In words: Antiviral activity against Mammalian orthoreovirus 1 infected African green monkey Vero cells assessed as reduction of virus-induced cytopathic effect after 3 days by colorimetric formazan-based MTS assay. Format: functional, organism-based. The settings on record: Mammalian orthoreovirus 1, Vero, 72 h. The essentials:
as §4

A short description of data set [24]: Cytotoxicity against Chlorocebus aethiops (African green monkey) Vero cells assessed as change in cellular morphology. Conditions: chlorocebus sabaeus. The class given is cell-based.
Data set [25] has as its system Coxsackievirus B4. In words: Antiviral activity against Human coxsackievirus B4 infected African green monkey Vero cells assessed as reduction of virus-induced cytopathic effect after 3 days by colorimetric formazan-based MTS assay. The class given is functional, organism-based. The settings on record: Enterovirus B, 72 h. The procedure, abridged: as §1
The test system of data set [26] is Respirovirus muris. As to the kind of experiment: Antiviral activity against Sendai virus infected African green monkey Vero cells assessed as reduction of virus-induced cytopathic effect after 3 days by colorimetric formazan-based MTS assay. The class given is functional, organism-based. The settings on record: 72 h.
Data set [27] deals with Respiratory syncytial virus. As to the kind of experiment: Antiviral activity against Respiratory syncytial virus infected human HeLa cells assessed as reduction of virus-induced cytopathic effect after 3 days by colorimetric formazan-based MTS assay. Format: functional, organism-based. Conditions: 72 h. The essentials:
as §1

Data set [28] can be described thus: Inhibition of beta lactamase assessed as time for decolorization of iodine (reference value: 79.5 secs).
Data set [29] in a line: Inhibition of beta lactamase assessed as increase in time taken for iodine decolorization relative to control. Also noted: concentration or dose not given beside the values. The settings on record: concentration not given here.

Usually EC50 stands for the concentration at which the effect is half-maximal. On to `Nc1nc2c(ncn2COCCO)c(=O)[nH]1` [ACYCLOVIR], for which the figures for the EC50 in [1], in data set [3] and in [4] were 0.7 µM, above 250 µM and above 250 µM, respectively. The MCC in data set [2] is above 250 µM.
For `O=c1[nH]c(=O)n([C@H]2C[C@H](O)[C@@H](CO)O2)cc1/C=C/Br` [BRIVUDINE], the MCC in data set [2] is above 250 µM. Further, the EC50 was above 250 µM in data set [5], above 250 µM in data set [3] and 29 µM in data set [4].
The CC50 is the concentration giving 50% cytotoxicity. Consider `NC12CC3CC(CC(C3)C1)C2` [AMANTADINE], for which, in [6], the CC50 is above 500 µM. The MCC in data set [7] was above 500 µM. For the same compound, the EC50 in [8] was above 500 µM; in [9], 65.5 µM; in [10], 1.5 µM.
Regarding `OC(Cn1cncn1)(Cn1cncn1)c1ccc(F)cc1F` [FLUCONAZOLE], the zone of inhibition at 50 µg/mL in data set [11] and in [12] was 31 mm each time.
Consider `CC1COc2c(N3CCN(C)CC3)c(F)cc3c(=O)c(C(=O)O)cn1c23` (configuration not stated) [OFLOXACIN], for which the zone of inhibition at 50 µg/mL in data set [13], in data set [14], in data set [15], in data set [16], in data set [17] and in data set [18] was 31 mm each time.
On to `NC(=O)c1ncn([C@@H]2O[C@H](CO)[C@@H](O)[C@H]2O)n1` [RIBAVIRIN], for which the EC50 is 12.1 µM in data set [19]; 8.4 µM in data set [8]; 50 µM in data set [21]; 28.5 µM in [22]; above 250 µM in data set [23]; 11.5 µM in data set [9]. The EC50 in [10] was 6.8 µM; in [25] it was above 250 µM; in [26], above 250 µM; in data set [27], 4.6 µM. For the same compound, in data set [20], the CC50 is above 250 µM. Besides, the MCC in data set [20] was above 250 µM; in data set [7] it was at least 100 µM; in [24], above 250 µM.
For orientation: inhibition means the relative decrease from the control value, in per cent. Consider `O=C(O)[C@H]1/C(=C/CO)O[C@@H]2CC(=O)N21`, for which, in data set [28], the TIME amounted to 0.0668 h. For the same compound, the inhibition in data set [29] worked out at 67%.
